Values after ≈ are worked out from the molar mass of the structure shown.
Tests used:
[1] = system: Mycobacterium tuberculosis; assay: Antimycobacterial activity against multidrug resistance Mycobacterium tuberculosis CDCT-16 clinical isolates assessed as reduction in bacterial growth by resazurin reduction microplate assay; type: functional
How it was run: (§1)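 REMA in Middlebrook 7H9 broth with 10% ADC. Compounds dissolved at 1 mg/mL in DMSO and diluted to 50 μg/mL in broth containing 5% DMSO. Ten-point two-fold dilutions gave 25.0 to 0.05 μg/mL. Growth and sterility controls on each plate. MIC was the lowest concentration preventing the blue-to-pink change.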

[2] = system: Mycobacterium tuberculosis; assay: Antimycobacterial activity against multidrug resistance Mycobacterium tuberculosis CDCT-27 clinical isolates assessed as reduction in bacterial growth by resazurin reduction microplate assay; type: functional; how it was run: as §1

Row | Structure (SMILES) | MIC [1] [µM] | MIC [2] [µM]
1 | CC1=C(C[Se]C(=O)c2ccccc2C)C(=O)c2ccccc2C1=O | 3.1 (≈ 1.19 µg/mL) | 3.1 (≈ 1.19 µg/mL)
2 | COc1ccc(C(=O)[Se]CC2=C(C)C(=O)c3ccccc3C2=O)cc1 | > 10 | > 10
3 | CC1=C(C[Se]C(=O)c2ccc(Cl)cc2)C(=O)c2ccccc2C1=O | > 10 | > 10
4 | CCCCC(=O)[Se]CC1=C(C)C(=O)c2ccccc2C1=O | > 10 | > 10
5 | CCCC(C)C(=O)[Se]CC1=C(C)C(=O)c2ccccc2C1=O (stereo not given) | > 10 | > 10
6 | CC1=C(C[Se]C(=O)c2ccccc2)C(=O)c2ccccc2C1=O | 0.8 (≈ 0.295 µg/mL) | 0.8 (≈ 0.295 µg/mL)
7 | CC1=C(C[Se]C(=O)c2ccc(F)cc2)C(=O)c2ccccc2C1=O | 0.8 (≈ 0.31 µg/mL) | 3.1 (≈ 1.2 µg/mL)
8 | CC1=C(C[Se]C(=O)c2ccc(C)cc2)C(=O)c2ccccc2C1=O | > 10 | > 10
9 | NNC(=O)c1ccncc1 [ISONIAZID] | 100 (≈ 13.7 µg/mL) | 25 (≈ 3.43 µg/mL)
10 | CCc1ccc(C(=O)[Se]CC2=C(C)C(=O)c3ccccc3C2=O)cc1 | > 10 | > 10
